Arr AP2 block = inhibitors of beta-arrestin/AP2 binding, primary screen, biochemical, GPCR trafficking, flow cytometry; inhibition, % at 10 µM; beta-arrestin 1 C-terminal peptide binding to AP2 beta2-adaptin appendage (human); FITC-arrestin peptide / GST-AP2 beads; AP2 beta2 appendage carries R879A mutation; 0.31% of 340,000 active;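 active means inhibition above a set limit, near 3 SD of compounds lacking own fluorescence, cut at about 54% in these data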;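 further: plate controls were DMSO wells for no effect and 5 µM unlabelled arrestin peptide for full effect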
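System: GST-AP2 R879A bound to glutathione beads, E. coli-expressed. Also added: 50 nM FITC-arrestin peptide. Schedule: compound with beads 12 min RT, then probe 1 h RT. Signal: bead flow cytometry, FITC channel. Read-out basis: percent response.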
DSG3 Ab inh = inhibitors of pemphigus antibody binding to DSG3, primary screen, biochemical, bead-based, flow cytometry, scFv-GFP; 0.48% of 310,000 active; DSG3-coupled beads, scFv-anti-DSG3-GFP binding; stronger effect = lower value; binding (percent of control), % at 10 µM; Desmoglein-3 (Homo sapiens), P32926; AID 588358, 2011;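 active means binding more than 3 SD below its plate's average and above zero; inconclusive means below that plate limit but binding exactly zero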;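 further: hits lower antibody fragment binding to DSG3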
Avidin fluor = green autofluorescence of compounds with avidin beads – biophysical, 488/530 nm, flow cytometry, artefact control, profiling panel; compound fluorescence 488/530 nm; stronger effect = higher value; fluorescence (KMESF) at 10 µM; 0.38% of 220,000 active; in the data active means fluorescence above about 47
GSH fluor = compound fluorescence on glutathione beads, profiling panel, artefact control, biophysical, 488/530 nm, flow cytometry. GSH beads flow cytometry, compound fluorescence 488/530 nm; stronger effect = higher value. fluorescence (KMESF) at 10 µM. 0.25% of 190,000 active. AID 1776, 2009; in the data active means fluorescence above about 89;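 further: glutathione beads carrying GST-tagged Bcl family fusion proteins plus one bare bead set; values are compound well signal with DMSO vehicle wells as background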
Arr AP2 CP1 = inhibitors of arrestin peptide binding to AP2, confirmation, biochemical, cherry pick 1, flow cytometry beads | shares compounds with Arr AP2 block | GST-AP2 beads, FITC arrestin peptide binding; GST-fused beta2-adaptin appendage, R879A mutant | inhibition, % at 10 µM | 2% of 1,300 active | AID 504908, 2011;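 active means inhibition above a set limit, roughly 3 SD of non-fluorescent compound noise, cut at about 38% in these data; inactive means inhibition at or below that limit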;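 further: loss of bead fluorescence from 50 nM FITC arrestin peptide bound to appendage; 0% = negative control wells and 100% = excess unlabelled arrestin peptide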
Target sequence (P63010 whole entry, looked up, the tested form may be a part, one chain of several): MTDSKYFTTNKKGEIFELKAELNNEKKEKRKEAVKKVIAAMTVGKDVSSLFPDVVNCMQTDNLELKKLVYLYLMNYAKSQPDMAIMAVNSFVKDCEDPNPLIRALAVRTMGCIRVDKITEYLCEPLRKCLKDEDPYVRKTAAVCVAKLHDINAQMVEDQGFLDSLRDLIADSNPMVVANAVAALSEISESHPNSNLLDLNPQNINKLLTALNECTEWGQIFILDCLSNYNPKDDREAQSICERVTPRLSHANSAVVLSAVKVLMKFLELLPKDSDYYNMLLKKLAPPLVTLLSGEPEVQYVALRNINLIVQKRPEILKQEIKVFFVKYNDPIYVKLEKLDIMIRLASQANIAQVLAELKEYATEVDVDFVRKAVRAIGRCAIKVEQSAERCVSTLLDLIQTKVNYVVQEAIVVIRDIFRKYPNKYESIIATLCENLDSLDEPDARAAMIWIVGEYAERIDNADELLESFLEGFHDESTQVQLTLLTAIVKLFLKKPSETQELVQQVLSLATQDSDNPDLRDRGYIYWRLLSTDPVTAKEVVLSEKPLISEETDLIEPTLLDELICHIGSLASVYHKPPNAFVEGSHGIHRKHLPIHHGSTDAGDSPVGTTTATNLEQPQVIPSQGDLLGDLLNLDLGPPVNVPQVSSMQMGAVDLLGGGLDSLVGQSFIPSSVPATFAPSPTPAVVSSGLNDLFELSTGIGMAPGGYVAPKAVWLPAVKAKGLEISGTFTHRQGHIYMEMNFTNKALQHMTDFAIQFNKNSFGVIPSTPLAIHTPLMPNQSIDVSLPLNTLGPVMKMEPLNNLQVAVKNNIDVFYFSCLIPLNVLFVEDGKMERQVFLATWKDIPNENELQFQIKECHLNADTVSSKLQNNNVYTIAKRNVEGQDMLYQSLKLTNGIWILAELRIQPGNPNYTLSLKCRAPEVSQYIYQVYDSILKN
GST GSH counter = GST-fluorescein capture on glutathione beads, confirmation, artefact control for arrestin-AP2 inhibitor project, biochemical, cherry pick 1, flow cytometry; shares compounds with Arr AP2 block; GST-fluorescein binding to GSH beads, fluorescence, counter-screen; inhibition, % at 10 µM; 2% of 1,300 active;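 active means inhibition above 50%, about 3 SD of the inhibition seen with non-fluorescent compounds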;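 further: fluorescein maleimide labelled GST captured on 4 micron glutathione beads; higher means more loss of bead fluorescence from quenching or blocked binding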
* = called active by the depositor; ? = inconclusive; · = no result shown. A selection: hits, their analogues and other compounds. The true share with any hit is near 1.1%.

SMILES	Arr AP2 block	DSG3 Ab inh	Avidin fluor	GSH fluor	Arr AP2 CP1	GST GSH counter
O=C1c2ccccc2C(=O)N1c1cccc2cccnc12	58*	134	10	5	-4	-5
O=c1c2ccccc2c(C=Nc2cccc(O)c2)c(O)n1-c1ccc2c(c1)OCO2	-4	101	57*	12	·	·
N#Cc1sc2nc(-c3cccs3)cc(-c3ccc(Cl)cc3)c2c1N	61*	83	21	10	-11	9
COc1ccc(C)cc1N(C(=O)c1snc(C(N)=O)c1N)C(C(=O)NC1CCCCC1)c1ccc(C)o1 (stereo not given)	72*	108	·	·	2	-2
NC1=NCC(O)=C1c1nc2ccccc2[nH]1	66*	111	10	15	-9	4
CCOC(=O)C1(CCOC)CCCCC1=O (stereo not given)	·	110	·	·	·	·
CCOc1ccc(CCNC(=O)Cc2ccc(NC(=O)C3=C(C)OCCS3)cc2)cc1	28	104	·	·	·	·
Cc1cc(=O)n(CC(=O)O)c2ccccc12	0	94	8	10	·	·
Cc1nc(C)c(C(=O)O)c(-c2cccs2)c1C(=O)O	74*	101	6	·	-8	-3
CCN(CC)Cc1c(O)ccc2c(=O)c(Oc3ccccc3OC)coc12	56*	96	11	33	7	-6
C=CCNC(=O)CCC(=O)NNc1nc2ccccc2c2nc(-c3ccccc3)nn12	-1	98	10	13	·	·
O=C(COC(=O)c1ccc(Cl)nc1)Nc1cccnc1Cl	7	98	·	·	·	·

Compound activity (PubChem BioAssay)
